Test results reported in ChEMBL document CHEMBL1944553, “Structure-activity relationships of truncated C2- or C8-substituted adenosine derivatives as dual acting A₂A and A₃ adenosine receptor ligands” (J Med Chem, 2012).

What was measured:
Adenosine receptor A2a [1] = target: T1, Adenosine receptor A2a (Homo sapiens, UniProt P29274); assay: Displacement of [3H]CGS21680 from human adenosine A2A receptor expressed in HEK293 cells after 60 mins by […]; format: cell-based
Procedure, shortened: (§1)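 HEK-293 cells stably expressing human A2AAR. Membranes at 20 µg/tube were incubated with [3H]CGS21680 at 25 °C for 60 min in 50 mM Tris-HCl pH 7.4 with 10 mM MgCl2. Nonspecific binding was defined with 10 µM NECA, and reactions were stopped by GF/B filtration.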

Adenosine receptor A3 = target: T2, Adenosine receptor A3 (Homo sapiens, UniProt P0DMS8); assay: Displacement of [125I]I-AB-MECA from human adenosine A3 receptor expressed in CHO cells after 60 mins by gamma counting; format: cell-based
T2 sequence (P0DMS8 whole entry): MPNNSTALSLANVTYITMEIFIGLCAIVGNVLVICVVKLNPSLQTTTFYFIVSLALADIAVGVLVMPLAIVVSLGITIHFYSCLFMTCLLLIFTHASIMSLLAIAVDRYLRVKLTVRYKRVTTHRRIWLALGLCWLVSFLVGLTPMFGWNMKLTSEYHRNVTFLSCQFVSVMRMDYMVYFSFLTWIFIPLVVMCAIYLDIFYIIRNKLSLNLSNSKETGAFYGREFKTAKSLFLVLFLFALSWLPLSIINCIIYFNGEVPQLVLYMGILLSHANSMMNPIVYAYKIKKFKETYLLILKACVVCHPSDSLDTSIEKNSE
Procedure, shortened: (§2)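 hA3AR-CHO membranes (20 µg protein) with 0.5 nM [125I]I-AB-MECA and increasing ligand concentrations in 50 mM Tris-HCl pH 7.4, 10 mM MgCl2, 1 mM EDTA; 25 °C, 60 min. Nonspecific binding: 10 µM NECA. Filtered on GF/B, washed three times with ice-cold buffer, gamma-counted.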

[2] = target: T3, Adenosine receptor A1 (Homo sapiens) (UniProt P30542); assay: Displacement of [3H]R-PIA from human recombinant adenosine A1 receptor expressed in CHO cells at 10 uM after 60 mins by […]; format: cell-based
T3 sequence (whole entry): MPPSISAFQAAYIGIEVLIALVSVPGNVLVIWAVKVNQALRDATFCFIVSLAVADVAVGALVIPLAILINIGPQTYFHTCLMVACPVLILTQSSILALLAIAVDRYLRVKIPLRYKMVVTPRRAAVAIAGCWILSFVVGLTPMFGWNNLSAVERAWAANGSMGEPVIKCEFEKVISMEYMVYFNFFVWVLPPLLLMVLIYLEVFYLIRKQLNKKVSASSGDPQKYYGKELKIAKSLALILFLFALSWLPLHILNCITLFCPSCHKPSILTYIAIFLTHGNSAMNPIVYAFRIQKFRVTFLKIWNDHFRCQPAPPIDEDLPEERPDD
Procedure, shortened: (§3)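 Membranes (40 µg/tube) from CHO cells stably expressing human A1AR, incubated with 1 nM [3H]R-PIA at 25 °C for 60 min in 50 mM Tris-HCl pH 7.4 with 10 mM MgCl2. Nonspecific binding set with 10 µM NECA. GF/B filtration.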

[3] = target: T4, Adenosine receptor A3 (Homo sapiens) (UniProt P0DMS8); assay: Partial agonist activity at human recombinant adenosine A3 receptor expressed in CHO cells assessed as inhibition of forskolin-stimulated cAMP production at 10 uM incubated for 30 mins prior to forskolin addition by enzyme immunoassay relative to C1-IB-MECA; format: functional, cell-based
T4 sequence (whole entry): T2 sequence (P0DMS8 whole entry)

Adenosine receptor A2a [4] = target: T1, Adenosine receptor A2a; assay: Displacement of [3H]CGS21680 from human adenosine A2A receptor expressed in HEK293 cells at 10 uM after 60 mins by […]; format: cell-based; procedure, shortened: as §1
[5] = target: T4, Adenosine receptor A3 (Homo sapiens); assay: Displacement of [125I]I-AB-MECA from human adenosine A3 receptor expressed in CHO cells at 10 uM after 60 mins by gamma counting; format: cell-based; procedure, shortened: as §2
Adenosine receptor A2a [6] = target: T1, Adenosine receptor A2a; assay: Agonist activity at human recombinant adenosine A2A receptor expressed in CHO cells assessed as induction of cAMP production after 30 mins by immunoassay; format: functional, cell-based
[7] = target: T4, Adenosine receptor A3 (Homo sapiens); assay: Competitive antagonist activity at human recombinant adenosine A3 receptor expressed in CHO cells assessed as inhibition of C1-IB-MECA-induced cAMP production preincubated for 30 mins prior to forskolin addition by enzyme immunoassay; format: functional, cell-based
[8] = target: T5, Adenosine receptor A2b (Homo sapiens) (UniProt P29275); assay: Agonist activity at human recombinant adenosine A2B receptor expressed in CHO cells assessed as induction of cAMP production at 10 uM after 30 mins by immunoassay relative to NECA; format: functional, cell-based
T5 sequence (whole entry): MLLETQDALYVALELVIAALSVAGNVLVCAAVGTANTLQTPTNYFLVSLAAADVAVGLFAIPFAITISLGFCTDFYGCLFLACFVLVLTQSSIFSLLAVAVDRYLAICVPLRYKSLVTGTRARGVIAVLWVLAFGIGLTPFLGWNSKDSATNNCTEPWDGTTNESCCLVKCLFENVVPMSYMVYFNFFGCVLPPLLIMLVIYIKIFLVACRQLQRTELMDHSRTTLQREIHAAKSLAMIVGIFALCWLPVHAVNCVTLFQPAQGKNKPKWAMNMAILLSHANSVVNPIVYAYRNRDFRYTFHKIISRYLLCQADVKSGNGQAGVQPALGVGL

Adenosine receptor A2a [9] = target: T1, Adenosine receptor A2a; assay: Agonist activity at human recombinant adenosine A2A receptor expressed in CHO cells assessed as induction of cAMP production at 10 uM after 30 mins by enzyme immunoassay relative to NECA; format: functional, cell-based
Rattus norvegicus = assay: Antiinflammatory activity in Sprague-Dawley rat assessed as reduction in carrageenan-induced paw edema at 20 mg/kg, ip administered 30 mins before carrageenan challenge measured after 4 hrs by plethysmometer analysis; format: functional; parameters: scale not given: the % may be the effect or the level left; settings: route intraperitoneal
Procedure, shortened: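 Male Sprague-Dawley rats (140–160 g, 5 weeks), acclimatized one week. Compound at 20 mg/kg given ip in 5% cremophor/5% ethanol in PBS; vehicle as control. After 30 min, 0.1 mL 1% carrageenan in saline was injected subplantar into the right hind paw, with saline in the left. Paw volume was read by plethysmometer at 0–24 h, 4 h included. Mean ± SD, ANOVA.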

Adenosine receptor A1 = target: T6, Adenosine receptor A1 (Homo sapiens, UniProt P30542); assay: Displacement of [3H]R-PIA from human recombinant adenosine A1 receptor expressed in CHO cells after 60 mins by […]; format: cell-based; procedure, shortened: as §3
T6 sequence (P30542 whole entry): T3 sequence (whole entry)

T1 sequence (P29274 whole entry): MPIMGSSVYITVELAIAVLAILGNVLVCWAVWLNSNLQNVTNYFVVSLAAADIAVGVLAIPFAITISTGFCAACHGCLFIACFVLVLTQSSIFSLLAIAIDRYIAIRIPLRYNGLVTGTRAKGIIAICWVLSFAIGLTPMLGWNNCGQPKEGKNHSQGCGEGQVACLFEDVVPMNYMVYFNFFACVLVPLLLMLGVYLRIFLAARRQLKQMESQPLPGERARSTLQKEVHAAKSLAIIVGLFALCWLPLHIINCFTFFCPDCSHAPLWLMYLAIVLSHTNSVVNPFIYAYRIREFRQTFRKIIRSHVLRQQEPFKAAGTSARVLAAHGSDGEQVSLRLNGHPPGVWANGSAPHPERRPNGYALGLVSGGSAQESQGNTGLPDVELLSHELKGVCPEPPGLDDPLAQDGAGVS

SMILES | Ki (Adenosine receptor A2a [1]) | Ki (Adenosine receptor A3) | inhibition [2] | inhibition [3] | inhibition (Adenosine receptor A2a [4]) | also measured
CCCCC#Cc1nc(NCc2cccc(Cl)c2)c2ncn([C@@H]3SC[C@@H](O)[C@H]3O)c2n1 | 3730 nM | 24 nM | 25% | 47.2% |  | 
CCCC/C=C/c1nc(N)c2ncn([C@@H]3SC[C@@H](O)[C@H]3O)c2n1 |  |  |  | 10.7% |  | EC50 (Adenosine receptor A2a [6]): 20.6 nM; Kb [7]: 23.9 nM; Activity [8]: 3.6%; Activity (Adenosine receptor A2a [9]): 109%
CCCCC#Cc1nc(NCc2cccc(F)c2)c2ncn([C@@H]3OC[C@@H](O)[C@H]3O)c2n1 |  | 570 nM | 9% | 29.5% | 25% | 
CCCCC#Cc1nc(NCc2cccc(Cl)c2)c2ncn([C@@H]3OC[C@@H](O)[C@H]3O)c2n1 |  | 150 nM | 9% | 39.7% | 42% | 
COc1ccc2c(c1)c(CC(=O)O)c(C)n2C(=O)c1ccc(Cl)cc1 [INDOMETHACIN] |  |  |  |  |  | Activity (Rattus norvegicus): 49.7%
CCCCC#Cc1nc(NCc2cccc(Br)c2)c2ncn([C@@H]3SC[C@@H](O)[C@H]3O)c2n1 | 3910 nM | 24 nM | 12% | 25.2% |  | 
CCCCC#Cc1nc(NCc2cccc(I)c2)c2ncn([C@@H]3SC[C@@H](O)[C@H]3O)c2n1 | 4890 nM | 39 nM | 15% | 40% |  | 
CCCCC#Cc1nc(NCc2cccc(I)c2)c2ncn([C@@H]3OC[C@@H](O)[C@H]3O)c2n1 |  | 220 nM | 18% | 31.5% | 32% | 
CCCCC#Cc1nc(NCc2cccc(F)c2)c2ncn([C@@H]3SC[C@@H](O)[C@H]3O)c2n1 |  | 150 nM | 24% | 47.6% | 46% | 
CCCCC#Cc1nc(NCc2cccc(Br)c2)c2ncn([C@@H]3OC[C@@H](O)[C@H]3O)c2n1 |  | 67 nM | 12% | 37.2% | 27% | 

Second part, led by results:

Ki (Adenosine receptor A2a [1]) | Ki (Adenosine receptor A3) | inhibition [2] | inhibition [3] | inhibition (Adenosine receptor A2a [4]) | SMILES | also measured
 |  | 18.1% | 12.9% | 5.8% | CCCCCCc1nc2c(N)ncnc2n1[C@@H]1OC[C@@H](O)[C@H]1O | inhibition [5]: 24.7%
178 nM | 218 nM | 31.9% | 42.6% |  | CCCC/C=C/c1nc(N)c2ncn([C@@H]3OC[C@@H](O)[C@H]3O)c2n1 | Activity [8]: 1.8%; Activity (Adenosine receptor A2a [9]): 83%
 |  |  | 1.7% |  | CCCCC#Cc1nc2c(N)ncnc2n1[C@@H]1SC[C@@H](O)[C@H]1O | Activity [8]: 7%
2160 nM |  | 10% | 22.3% |  | CCCCCCc1nc(N)c2ncn([C@@H]3OC[C@@H](O)[C@H]3O)c2n1 | inhibition [5]: 39%
 | 31.7 nM |  | 24.5% | 27.2% | CCCCC#Cc1nc2c(N)ncnc2n1[C@@H]1OC[C@@H](O)[C@H]1O | Ki (Adenosine receptor A1): 290 nM
 |  |  | 2.8% |  | CCCCC#Cc1nc(N)c2ncn([C@@H]3SC[C@@H](O)[C@H]3O)c2n1 | Activity (Rattus norvegicus): 51.1%
 |  |  | 6.1% |  | CCCC/C=C/c1nc2c(N)ncnc2n1[C@@H]1SC[C@@H](O)[C@H]1O | 
63.2 nM | 138 nM |  | 17.4% |  | CCCCC#Cc1nc(N)c2ncn([C@@H]3OC[C@@H](O)[C@H]3O)c2n1 | EC50 (Adenosine receptor A2a [6]): 80.3 nM; Activity [8]: 1.9%; Ki (Adenosine receptor A1): 740 nM; Activity (Adenosine receptor A2a [9]): 89.9%
 | 94.2 nM |  | 19.5% | 27.3% | CCCC/C=C/c1nc2c(N)ncnc2n1[C@@H]1OC[C@@H](O)[C@H]1O | Ki (Adenosine receptor A1): 500 nM
